EBI2 block: EBI2 (human) antagonism; EBI2 beta-arrestin recruitment, luminescence, 7a,25-OHC stimulated; 360,000 compounds, 0.81% hits; inhibition, % at 5 µM; P32249; AID 651636; in the data active = inhibition above about 38%;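 note: enzyme fragment complementation signal reports receptor beta-arrestin coupling in cells; 0% = agonist plus DMSO wells and 100% = wells without agonist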
CCR6 antagonist: blocks CCL20-driven beta-arrestin recruitment at human CCR6; CHO-K1 CCR6 PathHunter beta-arrestin, luminescence, CCL20-stimulated; inhibition, % at 20 µM; 340,000 compounds, 0.49% hits; AID 493098;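 active = compounds whose inhibition of the agonist-driven luminescence signal at 20 µM reaches about 50%, limit read from the data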;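 note: cells stimulated with CCL20 at 14 nM final; plate controls were DMSO with CCL20 for no effect and DMSO without agonist for full effect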
APJ ag: activates the human apelin receptor APJ. P35414. CHO-K1 APJ PathHunter beta-arrestin, luminescence; 0% DMSO wells, 100% apelin. activation, % at 20 µM. 330,000 compounds, 0.11% hits;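 active = activation more than six SD over the plate average, tested at 20 µM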;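 note: 0% = DMSO alone and 100% = apelin-13 at 10 nM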
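Test system: CHO-K1 APJ beta-arrestin complementation cell line | Compound: Single test compound dose, 20 µM final, 1% DMSO | Incubation: Compound 90 min 25 °C, reagent 1 h | Measured by: beta-gal luminescence | Read-out basis: APJ–arrestin association signal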
HTR2A ag: activates the mouse 5-HT2A serotonin receptor; CHO-K1 mHTR2A beta-arrestin complementation, luminescence; percent of 30 µM serotonin response; activation, % at 7.6 µM; 360,000 compounds, 0.66% hits; AID 624169;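 active = activation above a run cutoff, the mean activation of all tested compounds plus 3 SD, cut at about 14% in these data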;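 note: 0% = plate median of compound wells and 100% = 30 µM serotonin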
Target sequence (P35363 whole entry, looked up): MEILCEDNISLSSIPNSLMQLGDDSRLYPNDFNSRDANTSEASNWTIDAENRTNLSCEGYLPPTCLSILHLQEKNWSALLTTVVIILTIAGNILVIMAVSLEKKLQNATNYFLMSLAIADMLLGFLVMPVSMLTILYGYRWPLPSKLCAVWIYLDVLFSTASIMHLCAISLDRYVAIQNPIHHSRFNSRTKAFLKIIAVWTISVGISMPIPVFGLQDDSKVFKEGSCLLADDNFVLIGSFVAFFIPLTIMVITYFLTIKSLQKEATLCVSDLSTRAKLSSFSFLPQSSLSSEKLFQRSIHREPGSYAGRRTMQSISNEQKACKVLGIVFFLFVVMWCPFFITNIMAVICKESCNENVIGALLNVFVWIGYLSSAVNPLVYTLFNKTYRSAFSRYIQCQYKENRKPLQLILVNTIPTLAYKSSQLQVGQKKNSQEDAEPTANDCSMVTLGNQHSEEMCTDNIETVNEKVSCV
CXCR6 block: CXCR6 (human) receptor inhibition. O00574. CHO-K1 PathHunter CXCR6 beta-arrestin, luminescence. inhibition, % at 20 µM. 360,000 compounds, 0.36% hits; in the data active = inhibition above about 34%, passing the limit was not always enough;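 note: antagonist mode with CXCL16 agonist at 10 nM final; 0% = 10 nM CXCL16 with DMSO and 100% = unstimulated wells without agonist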
APJ antagonist: antagonists of human APJ apelin receptor; CHO-K1 APJ beta-arrestin complementation, luminescence; 330,000 compounds, 0.32% hits; P35414; inhibition, % at 20 µM;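 active = inhibition above about 40% at 20 µM, limit read from the data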;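 note: cells challenged with 10 nM apelin-13 agonist together with compound; plate controls were apelin-13 plus DMSO wells for no effect and DMSO wells lacking apelin-13 for full effect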
MOR ag counter: counter-screen for mouse HTR2A agonists: human mu opioid receptor agonists. shares compounds with HTR2A ag. U2OS OPRM1 beta-arrestin PathHunter, luminescence; DMSO 0%, DAMGO 9.3 µM 100%. activation, % at 9.3 µM. 2,300 compounds, 5.3% hits;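 active = mean activation above the mean of DMSO-only wells plus 3 SD, cut at about 0.5% in these data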
m5-HT2A ag conf: mouse HTR2A agonism confirmed; shares compounds with HTR2A ag; CHO-K1 PathHunter beta-arrestin recruitment, luminescence; DMSO 0%, 30 µM serotonin 100%; activation, % at 7.6 µM; 2,300 compounds, 19% hits;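 active = mean activation across triplicates above the hit threshold derived in the original primary screen, cut at about 15% in these data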
Starred values were filed as active, the others as inactive; · = no result given. This is a sample that favours compounds with a hit; in the whole collection about 2.1% have one here.

SMILES	EBI2 block	CCR6 antagonist	APJ ag	HTR2A ag	CXCR6 block	APJ antagonist	MOR ag counter	m5-HT2A ag conf
CCOc1ncnc2c1oc1nc(CC(C)C)c3c(c12)CC(C)(C)OC3	10.2	23.9	-5.5	2.2	5.2	11.7	·	·
C=CCn1c(SCC(=O)NCC(=O)OCC)nnc1-c1cccc(OC)c1	-1.3	9.4	1.6	19.7*	-5.9	4.9	-0.7	-3.0
CCn1c(SCC(=O)NCC2CCCO2)nc2c([nH]c3ccccc32)c1=O (stereo unspecified)	-16.2	6.9	-7.0	-2.2	0.0	-17.2	·	·
O=Cc1ccc(OC(=O)c2cccnc2)cc1	-7.2	3.0	-7.3	15.4*	9.6	11.5	-0.5	-5.5
CC(=O)Nc1ccc(CN2CCN(Cc3ccc(C)cc3)C(CCO)C2)cc1 (stereo unspecified)	-9.6	-2.1	-2.4	-1.7	-3.7	-25.5	·	·
COc1cc(CCCN2C(N)=NC[C@@H]2Cc2ccccc2)cc(OC)c1OC	6.1	5.5	-6.6	15.6*	-0.4	-9.0	-0.6	-6.2
CCN1CCN(C(=S)Nc2ccc([N+](=O)[O-])cc2)CC1	-3.9	1.1	-0.3	-0.4	-13.3	-4.4	·	·
CC(C)C[C@H]1CNC(=S)N1C[C@H]1CCCN1C[C@H](Cc1ccc(O)cc1)N1C[C@H](Cc2ccccc2)N(CCc2ccccc2)C1=S	15.6	·	·	-2.0	13.8	·	·	·
CC(C)(C)c1ccc(CCC(CC(=O)O)CC(=O)O)cc1	-3.5	7.8	2.3	0.2	4.2	7.5	·	·
COCCNC(=O)Cn1cnc2sc(C)c(S(=O)(=O)N3CCN(c4ccccc4OC)CC3)c2c1=O	-2.9	1.2	-5.0	-2.3	-3.1	-5.9	·	·
COCCCNC(=O)C[C@@H]1C[C@@]2(C(=O)OC)CCCCC=C2N(Cc2cccc3ccccc23)C1=O	7.2	·	·	-0.2	5.6	·	·	·
Cc1nn(Cc2c(Cl)cccc2Cl)c(Cl)c1/C=C/C(=O)OCC(=O)NCC(F)(F)F	2.6	3.8	2.2	-2.7	-3.5	6.6	·	·
CCN1/C(=C2/SC(=S)NC2=O)Sc2ccccc21	0.3	4.4	-5.5	2.1	1.7	9.5	·	·
CCCCN(CC)CCCNC(=O)CC1Oc2ccccc2NC1=O (stereo unspecified)	-18.4	0.9	-1.5	26.7*	-3.6	-17.6	-0.6	89.7*
CC(C)c1nc2sc3c(=S)nc[nH]c3c2c2c1CCC2	9.8	3.7	-4.4	15.8*	-6.9	-2.3	-0.6	-0.9
CC(=O)N1c2ccc(S(=O)(=O)NCCC(=O)Nc3ncccc3C)cc2CC1C (stereo unspecified)	6.6	8.7	-6.6	14.7*	-6.0	1.8	-0.7	-3.8
O=C(c1ccco1)N1CCN(CCCCOc2ccc(F)cc2)CC1	6.2	3.2	-0.8	18.6*	7.3	-2.6	-0.5	63.1*
CSCCC(=O)N1CC[C@@H](N2CCN(c3ccccc3F)CC2)[C@H](O)C1	-2.6	5.6	2.1	14.6*	1.2	3.2	-0.6	44.5*
OC(COCc1cccs1)CN1CCN(c2ccccc2Cl)CC1 (stereo unspecified)	-4.2	7.0	0.0	-7.0	-3.0	7.9	·	·
CCOC(=O)[C@H]1[C@H]2COc3ccc(Cl)cc3[C@@H]2N2C(=O)c3ccc(F)cc3NC(=O)[C@@]12C	-2.0	14.7	-6.3	1.1	8.5	3.8	·	·
COc1cc(OC)cc(-c2c(-c3ccsc3)c3cc(Br)ccc3n2C)c1	0.6	13.7	1.5	15.4*	5.7	-22.2	-0.5	-1.7
Cc1ccc(-c2cc(-c3nnc(SCC(=O)NC(C)C(C)C)n3N)c3ccccc3n2)cc1 (stereo unspecified)	-1.7	1.1	-2.8	0.6	1.0	-4.2	·	·
CC1OC(C)(C)OC1C1CNc2nc(NC(=O)C(C)(C)C)[nH]c(=O)c2N1C(=O)c1cccnc1 (stereo unspecified)	-4.0	-7.4	-2.3	2.4	-3.5	5.7	·	·
O=C(NCc1ccccn1)C(F)(F)C(F)(F)C(=O)NCc1ccccn1	-8.6	10.3	6.6	14.9*	-1.1	-16.4	-0.5	-2.8
CN(C)c1ccc(/C=C2\SC(=S)N(Nc3ncc(C(F)(F)F)cc3Cl)C2=O)cc1	25.9	36.0	-6.7	4.4	29.0	33.0	·	·
SMILES	EBI2 block	CCR6 antagonist	APJ ag	HTR2A ag	CXCR6 block	APJ antagonist	MOR ag counter	m5-HT2A ag conf
C=C1C(=O)OC2C1C(OC(=O)C(C)=CC)CC(=C)C1C(O)C3OC3(C)C21O (stereo unspecified)	5.0	-6.4	·	16.0*	4.6	·	0.0	10.3
COCCNC(=O)COC(=O)/C=C/c1c(C)nn(Cc2ccc(Cl)cc2Cl)c1Cl	8.5	-6.8	-5.1	34.7*	-3.4	3.6	-0.5	-4.7
CC(C)C(OC(=O)/C=C/c1ccc2c(c1)OCO2)C(=O)NC(N)=O (stereo unspecified)	-7.5	-2.6	-2.6	6.9	-7.9	-7.6	·	·
CC(C)N=c1scc(-c2cccs2)n1/N=C/c1ccc(O)c(O)c1O	-12.4	24.4	0.9	14.6*	-0.6	-39.1	1.1*	17.8*
COc1cccc(NC(=O)c2ccc(CN3CCN(c4ccccc4)CC3)cc2)c1	29.9	13.7	-1.2	32.9*	-3.1	-5.6	-0.2	60.5*
COCCNC(=O)c1ccccc1-c1ccccc1C(=O)O	5.6	-9.0	-0.8	2.6	5.3	10.1	·	·
O=C(Nc1ccc2c(c1)C(=O)NC2=O)c1ccccc1Cl	2.2	3.0	-2.0	4.2	-1.7	-83.0	·	·
Cc1cc(C)c(O)c(-c2n[nH]c3c2C(c2cccc(O)c2)N(Cc2ccco2)C3=O)c1 (stereo unspecified)	7.5	9.5	-6.4	99.5*	-4.0	-21.7	0.1	56.9*
Nc1nc(CN2CCN(c3ccccc3F)CC2)nc(Nc2ccc3c(c2)OCCO3)n1	-3.9	13.4	-4.1	22.5*	-4.2	-9.9	-0.8	35.8*
CCOc1ccc(-n2c(=S)sc3c(=O)[nH]c(SCC(=O)C(C)(C)C)nc32)cc1	3.8	-4.9	-0.2	17.0*	3.1	3.9	-0.7	0.4
CN1CCN(NC(=O)c2cn(-c3ccccc3)nc2-c2cccs2)CC1	-4.9	-9.7	0.0	-0.1	-1.6	9.3	·	·
O=C(/C=C/c1cn(-c2ccccc2)nc1-c1ccccc1)Nc1ccc(C(=O)O)cc1	2.5	21.4	-3.3	-1.3	-10.0	4.2	·	·
COC(=O)c1ccn(CSc2cc(Cl)ccc2Cl)n1	10.8	6.8	-2.6	21.1*	9.0	8.0	0.6*	4.1

Screening data (PubChem)
